Drawing on ChEMBL document CHEMBL1158092, “Discovery, synthesis, and insecticidal activity of cycloaspeptide E” (2006), this text covers Activity and MIC for 3 compounds.

Each structure is given as a SMILES string. In brackets after ≈: the same amount, converted by molar mass. Activity calls are given as the source filed them. The rule behind the calls is not given here. Where a SMILES comes first, the peptide text is derived from it. Where only a bound is given, the exact number is not on record here.

Assay [1] has as its system Trichoplusia ni. Kind of assay: Insecticidal activity against cabbage looper assessed as mortality dosed by ingestion from leaf after 24 hrs by lepidopteran limited ingestion exposure assay. The assay is classed as functional. In short, it runs like this: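 Cabbage leaf disks (0.25 cm²) were each treated with 1 µL of a 5 mg/mL acetone solution and dried. Each disk was offered to one of six cabbage looper larvae for 24 h, held individually under ambient lab conditions. Solvent and untreated disk controls were included. Afterwards, mortality, intoxication symptoms and disk consumption were noted, and larvae were given artificial diet.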

The subject of assay [2] is Spodoptera exigua. Kind of assay: Insecticidal activity against 3/4th instar beet armyworm assessed as intoxication and mortality topically dosed at 2.5 ug/larva after 24 hrs by lepidopteran topical assay. In kind it is functional, organism-based.
Assay [3] concerns Spodoptera exigua. Kind of assay: Insecticidal activity against fourth instar beet armyworm assessed as body tremors and partial paralysis after 24 hrs by BAW injection assay. The assay is classed as functional, organism-based. In short, it runs like this: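 Six fourth-instar beet armyworm were each injected with 0.5 µL of a 20 mg/mL acetone solution (10 µg/insect). Solvent-only and untreated controls were included. Larvae were held singly with artificial diet under ambient conditions. Intoxication symptoms were scored at 1, 24 and 48 h, and mortality at 48 h.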

In assay [4] the test system is Trichoplusia ni. Briefly: Insecticidal activity against 3/4th instar cabbage looper assessed as intoxication topically dosed at 2.5 ug/larva after 24 hrs by lepidopteran topical assay. In kind it is functional.
The subject of assay [5] is Spodoptera exigua. Briefly: Insecticidal activity against beet armyworm assessed as circling dosed by ingestion from leaf after 18 hrs by lepidopteran limited ingestion exposure assay. The assay is classed as functional, organism-based.
Assay [6] has as its system Trichoplusia ni. Briefly: Insecticidal activity against cabbage looper assessed as body tremors dosed by ingestion from leaf after 18 hrs by lepidopteran limited ingestion exposure assay. In kind it is functional, organism-based.
Assay [7] relates to Spodoptera exigua. Kind of assay: Insecticidal activity against beet armyworm eggs assessed as inhibition of insect growth at 28 degC after 6 days by lepidopteran diet assay. The assay is classed as functional. The following applies: 144 h. In a few lines: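 Beet armyworm eggs (8-10 per well) on artificial diet in 96-well plates. Test samples were applied in acetone-water (50:50), dried onto the diet surface, and tested at 0.98-500 ppm (of diet weight) in 2-fold steps. Plates were incubated 6 days at 28 °C. Value is the minimum concentration inhibiting growth relative to untreated control.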

Assay [8] has as its system Spodoptera exigua. Briefly: Insecticidal activity against fourth instar beet armyworm assessed as body tremors and partial paralysis after 3 to 6 hrs by BAW injection assay. In kind it is functional.
The subject of assay [9] is Trichoplusia ni. Kind of assay: Insecticidal activity against 3/4th instar cabbage looper assessed as intoxication topically dosed at 5 ug/larva after 24 hrs by lepidopteran topical assay.
In assay [10] the test system is Spodoptera exigua. Kind of assay: Insecticidal activity against fourth instar beet armyworm assessed as body tremors and partial paralysis after 1 hrs by BAW injection assay. In kind it is functional, organism-based.
Assay [11] relates to Spodoptera exigua. Briefly: Insecticidal activity against 3/4th instar beet armyworm assessed as intoxication and mortality topically dosed at 5 ug/larva after 24 hrs by lepidopteran topical assay.

As for `CC(C)C[C@@H]1NC(=O)[C@H](Cc2ccccc2)N(C)C(=O)[C@H](C)NC(=O)c2ccccc2NC(=O)[C@H](Cc2ccccc2)N(C)C1=O` [CYCLOASPEPTIDE E] (HELM PEPTIDE1{[O=C(c1ccccc1N[*:1])[*:2]].A.[meF].L.[meF]}$PEPTIDE1,PEPTIDE1,1:R1-5:R2$$$V2.0), the Activity stood at 15% in assay [1], 50% in assay [4] and 85% in assay [8]. Also, the outcome in [2] and in assay [3] was inactive. For the same compound, the result in assay [5] and in assay [6] was Active. In assay [7], the MIC (commonly the least concentration at which growth counts as inhibited) was found to be 10 mg/L (≈ 16 µM).

`CC(C)C[C@@H]1NC(=O)[C@H](Cc2ccccc2)N(C)C(=O)[C@H](C)NC(=O)c2ccccc2NC(=O)[C@H](Cc2ccc(O)cc2)N(C)C1=O` [CYCLOASPEPTIDE A] (HELM PEPTIDE1{[O=C(c1ccccc1N[*:1])[*:2]].A.[meF].L.[meY]}$PEPTIDE1,PEPTIDE1,1:R1-5:R2$$$V2.0): the outcome in assay [9], in [1], in assay [10] and in [11] was inactive. Moreover, the outcome in assay [5] and in assay [6] was Active. Further, the MIC in assay [7] is greater than 500 mg/L.

Consider `CC[C@H]1CCC[C@H](O[C@H]2CC[C@H](N(C)C)[C@@H](C)O2)[C@@H](C)C(=O)C2=C[C@@H]3[C@@H](C=C[C@@H]4C[C@@H](O[C@@H]5O[C@@H](C)[C@H](OC)[C@@H](OC)[C@H]5OC)C[C@@H]34)[C@@H]2CC(=O)O1` [SPINOSYN A], for which the MIC in assay [7] turned out to be 0.02 mg/L (≈ 0.0273 µM).
